Measurements reported in ChEMBL document CHEMBL3627606, “Development of Novel, CNS Penetrant Positive Allosteric Modulators for the Metabotropic Glutamate Receptor Subtype 1 (mGlu1), Based on an N-(3-Chloro-4-(1,3-dioxoisoindolin-2-yl)phenyl)-3-methylfuran-2-carboxamide Scaffold, That Potentiate Wild Type and Mutant mGlu1 Receptors Found in …” (J Med Chem, 2015).

How the values were obtained:
[1] = target: T1, Metabotropic glutamate receptor 1 (Homo sapiens, UniProt Q13255); assay: Positive allosteric modulation of human mGlu1 receptor in HEK293 cells assessed as potentiation of glutamate-induced calcium mobiliztion by Fluo-4AM dye based fluorescence analysis; type: functional, cell-based
Target sequence in this assay (Q13255 whole entry): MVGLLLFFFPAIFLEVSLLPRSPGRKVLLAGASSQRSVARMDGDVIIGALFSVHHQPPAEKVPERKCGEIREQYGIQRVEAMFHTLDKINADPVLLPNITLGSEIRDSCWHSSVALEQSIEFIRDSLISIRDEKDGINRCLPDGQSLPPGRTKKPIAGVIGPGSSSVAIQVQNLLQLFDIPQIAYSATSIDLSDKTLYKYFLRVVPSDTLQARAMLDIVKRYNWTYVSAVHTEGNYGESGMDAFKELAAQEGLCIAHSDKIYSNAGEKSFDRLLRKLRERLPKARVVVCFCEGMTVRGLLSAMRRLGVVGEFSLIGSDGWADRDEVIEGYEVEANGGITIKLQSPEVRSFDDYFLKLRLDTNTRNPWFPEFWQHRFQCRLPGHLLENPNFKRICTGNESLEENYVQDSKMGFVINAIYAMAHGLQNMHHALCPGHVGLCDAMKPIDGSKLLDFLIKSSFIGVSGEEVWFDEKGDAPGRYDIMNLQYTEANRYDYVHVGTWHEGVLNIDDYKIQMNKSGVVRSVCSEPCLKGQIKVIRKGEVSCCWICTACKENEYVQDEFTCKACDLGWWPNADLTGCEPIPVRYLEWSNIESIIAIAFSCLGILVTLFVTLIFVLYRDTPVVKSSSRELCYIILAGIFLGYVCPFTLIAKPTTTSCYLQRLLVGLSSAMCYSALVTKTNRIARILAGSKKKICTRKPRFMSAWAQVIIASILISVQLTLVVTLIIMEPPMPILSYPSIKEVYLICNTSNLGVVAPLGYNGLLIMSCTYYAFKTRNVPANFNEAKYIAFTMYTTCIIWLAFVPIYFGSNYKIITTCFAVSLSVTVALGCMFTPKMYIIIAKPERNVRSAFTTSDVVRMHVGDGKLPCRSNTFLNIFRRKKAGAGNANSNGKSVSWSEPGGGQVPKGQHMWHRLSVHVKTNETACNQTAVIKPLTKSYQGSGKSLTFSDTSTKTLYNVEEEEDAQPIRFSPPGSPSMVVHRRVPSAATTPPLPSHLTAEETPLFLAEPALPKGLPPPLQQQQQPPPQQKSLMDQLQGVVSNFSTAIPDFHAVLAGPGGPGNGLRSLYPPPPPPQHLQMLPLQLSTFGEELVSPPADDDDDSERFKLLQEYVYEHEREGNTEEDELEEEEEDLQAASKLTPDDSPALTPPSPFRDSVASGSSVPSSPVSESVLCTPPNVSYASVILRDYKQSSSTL

[2] = target: T1, Metabotropic glutamate receptor 1; assay: Positive allosteric modulation of human mGlu1 receptor in HEK293 cells assessed as potentiation of glutamate-induced calcium mobiliztion by Fluo-4AM dye based fluorescence analysis relative to glutamate; type: functional, cell-based
Target sequence in this assay (Q13255 19-1194 limits assumed): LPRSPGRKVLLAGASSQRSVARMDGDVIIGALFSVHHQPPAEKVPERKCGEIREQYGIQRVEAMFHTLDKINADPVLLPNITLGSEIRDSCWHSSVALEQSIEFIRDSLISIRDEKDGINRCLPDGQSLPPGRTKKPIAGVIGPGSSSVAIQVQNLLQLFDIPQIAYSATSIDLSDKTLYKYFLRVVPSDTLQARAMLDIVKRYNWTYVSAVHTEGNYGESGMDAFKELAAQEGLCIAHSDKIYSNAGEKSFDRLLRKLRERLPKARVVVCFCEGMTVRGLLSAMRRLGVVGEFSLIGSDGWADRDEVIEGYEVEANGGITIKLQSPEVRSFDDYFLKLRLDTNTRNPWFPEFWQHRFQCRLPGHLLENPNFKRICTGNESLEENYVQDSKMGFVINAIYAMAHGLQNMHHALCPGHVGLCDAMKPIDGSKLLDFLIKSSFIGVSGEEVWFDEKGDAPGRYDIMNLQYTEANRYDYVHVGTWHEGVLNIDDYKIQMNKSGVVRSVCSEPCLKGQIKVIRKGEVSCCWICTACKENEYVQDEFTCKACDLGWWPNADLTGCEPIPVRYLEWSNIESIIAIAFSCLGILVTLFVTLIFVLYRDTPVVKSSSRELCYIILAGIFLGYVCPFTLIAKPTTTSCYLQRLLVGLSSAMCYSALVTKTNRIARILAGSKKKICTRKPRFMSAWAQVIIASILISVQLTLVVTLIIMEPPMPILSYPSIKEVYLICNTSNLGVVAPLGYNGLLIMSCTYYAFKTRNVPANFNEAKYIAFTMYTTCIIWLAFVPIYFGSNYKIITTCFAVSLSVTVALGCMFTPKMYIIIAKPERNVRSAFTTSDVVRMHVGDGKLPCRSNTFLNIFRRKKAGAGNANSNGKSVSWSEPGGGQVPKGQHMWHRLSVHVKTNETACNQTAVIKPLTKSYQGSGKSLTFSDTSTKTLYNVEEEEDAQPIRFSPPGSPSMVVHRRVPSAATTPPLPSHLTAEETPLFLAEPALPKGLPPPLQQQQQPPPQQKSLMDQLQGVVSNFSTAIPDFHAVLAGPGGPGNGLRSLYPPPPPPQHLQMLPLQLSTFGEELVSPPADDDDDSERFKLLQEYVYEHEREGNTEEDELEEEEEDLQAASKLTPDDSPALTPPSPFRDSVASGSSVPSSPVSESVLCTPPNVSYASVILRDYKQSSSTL

[3] = target: Metabotropic glutamate receptor 4 (Homo sapiens, UniProt Q14833); assay: Positive allosteric modulation of human mGlu4 receptor assessed as potentiation of glutamate-induced calcium mobiliztion by cell based assay; type: functional; settings: read-out: EC50
Homo sapiens [4] = organism: Homo sapiens; assay: Selectivity index, ratio of EC50 for human mGlu4 receptor to EC50 for human mGlu1 receptor
[5] = target: Metabotropic glutamate receptor 1 (Rattus norvegicus, UniProt P23385); assay: Positive allosteric modulation of rat mGlu1 receptor assessed as potentiation of glutamate-induced calcium mobiliztion by cell based assay; type: functional
How it was run: (§1)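 Rat mGlu1 WT calcium mobilization concentration-response curves. EC50 and % Glu Max were derived from the curves.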

[6] = target: Metabotropic glutamate receptor 1 (Rattus norvegicus) (UniProt P23385); assay: Positive allosteric modulation of rat mGlu1 receptor assessed as potentiation of glutamate-induced calcium mobiliztion by cell based assay relative to glutamate; type: functional; how it was run: as §1
[7] = target: T1, Metabotropic glutamate receptor 1; assay: Positive allosteric modulation of human mGlu1 receptor in HEK293 cells assessed as potentiation of glutamate-induced calcium mobiliztion at 10 uM by Fluo-4AM dye based fluorescence analysis; type: functional, cell-based
Target sequence in this assay (Q13255 19-1194 limits assumed): as above

[8] = target: Metabotropic glutamate receptor 5 (Homo sapiens) (UniProt P41594); assay: Positive allosteric modulation of mGlu5 receptor (unknown origin) assessed as potentiation of glutamate-induced response by cell-based assay
How it was run: (§2)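 Selectivity counterscreen at the other mGlu subtypes using the standard fold-shift paradigm. Compound was tested at 10 μM against the glutamate concentration-response curve, and the shift of that curve was read.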

[9] = target: Metabotropic glutamate receptor 6 (Homo sapiens) (UniProt O15303); assay: Positive allosteric modulation of mGlu6 receptor (unknown origin) assessed as potentiation of glutamate-induced response by cell-based assay; how it was run: as §2
[10] = target: Metabotropic glutamate receptor 8 (Homo sapiens) (UniProt O00222); assay: Positive allosteric modulation of mGlu8 receptor (unknown origin) assessed as potentiation of glutamate-induced response by cell-based assay; how it was run: as §2
[11] = Intrinsic clearance in human liver microsomes at 1 uM by LC-MS/MS analysis; type: ADME; settings: read-out: CLH
Plasma [12] = assay: Fraction unbound in human plasma; type: ADME, cell-free
Plasma [13] = assay: Fraction unbound in rat plasma; type: ADME, cell-free
Cytochrome P450 1A2 = target: T2, Cytochrome P450 1A2 (Homo sapiens, UniProt P05177); assay: Inhibition of CYP1A2 in human liver microsomes by LC-MS/MS analysis; type: ADME
T2 sequence (P05177 whole entry): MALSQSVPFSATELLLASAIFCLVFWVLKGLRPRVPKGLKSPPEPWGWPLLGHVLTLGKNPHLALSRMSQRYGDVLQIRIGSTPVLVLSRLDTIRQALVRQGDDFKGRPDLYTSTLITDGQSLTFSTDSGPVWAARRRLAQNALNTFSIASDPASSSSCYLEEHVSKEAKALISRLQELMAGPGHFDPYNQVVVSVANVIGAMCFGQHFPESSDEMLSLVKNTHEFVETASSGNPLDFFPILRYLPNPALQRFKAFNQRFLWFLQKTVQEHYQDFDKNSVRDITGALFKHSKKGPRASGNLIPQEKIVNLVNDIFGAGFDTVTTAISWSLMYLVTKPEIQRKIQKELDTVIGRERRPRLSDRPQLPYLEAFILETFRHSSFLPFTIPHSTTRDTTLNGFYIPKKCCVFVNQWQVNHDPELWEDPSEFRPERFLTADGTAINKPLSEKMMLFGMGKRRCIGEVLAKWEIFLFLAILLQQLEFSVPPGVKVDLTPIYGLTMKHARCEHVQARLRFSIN

Cytochrome P450 2D6 = Cytochrome P450 2D6 (Homo sapiens, UniProt P10635); assay: Inhibition of CYP2D6 in human liver microsomes by LC-MS/MS analysis; type: ADME
Cytochrome P450 3A4 = Cytochrome P450 3A4 (Homo sapiens, UniProt P08684); assay: Inhibition of CYP3A4 in human liver microsomes by LC-MS/MS analysis; type: ADME
[14] = tested on: Metabotropic glutamate receptor 1 (Homo sapiens), Q13255 [P729T]; assay: Agonist activity at human mGlu1 P729T mutant receptor expressed in HEK293 cells assessed as calcium mobilization at > 1 uM uM by Fluo-4AM dye based fluorescence analysis; type: functional, cell-based
[15] = tested on: Metabotropic glutamate receptor 1 (Homo sapiens), Q13255 [A683E]; assay: Agonist activity at human mGlu1 A683E mutant receptor expressed in HEK293 cells assessed as calcium mobilization at > 1 uM uM by Fluo-4AM dye based fluorescence analysis; type: functional, cell-based
[16] = tested on: Metabotropic glutamate receptor 1 (Homo sapiens), Q13255 [Y632H]; assay: Agonist activity at human mGlu1 Y632H mutant receptor expressed in HEK293 cells assessed as calcium mobilization at > 1 uM uM by Fluo-4AM dye based fluorescence analysis; type: functional, cell-based
Hippocampus = assay: Toxic epileptiform activity in C57BL/6 mouse CA3 region of hippocampus assessed as frequency of spike activity at 10 uM by electrophysiolgy method (reference value: 0.99 +/- 0.38 Hz); type: toxicity, tissue-based
How it was run: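 Mouse hippocampal slices with extracellular recording from the CA3 pyramidal cell body layer. Compound (10 μM) or DHPG (50 μM) was bath-applied, and the frequency of spontaneous spikes was compared with baseline. n = 6 per agent, paired t test.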

Brain = assay: Drug concentration in C57BL/6 mouse brain at 100 mg/kg, ip administered as single dose; type: ADME, organism-based; settings: in vivo, read-out: Drug uptake
Homo sapiens [17] = organism: Homo sapiens; assay: Intrinsic clearance in human hepatocytes at 1 uM by LC-MS/MS analysis; settings: read-out: CLH
[18] = Half life in Sprague-Dawley rat at 0.2 mg/kg, iv by LC-MS/MS analysis; settings: in vivo
[19] = Plasma clearance in Sprague-Dawley rat at 0.2 mg/kg, iv by LC-MS/MS analysis
[20] = Plasma concentration in Sprague-Dawley rat at 0.2 mg/kg, iv after 0.25 hrs by LC-MS/MS analysis
Rattus norvegicus = assay: Volume of distribution at steady state in Sprague-Dawley rat at 0.2 mg/kg, iv by LC-MS/MS analysis; settings: in vivo
[21] = Drug concentration in Sprague-Dawley rat brain at 0.2 mg/kg, iv after 0.25 hrs by LC-MS/MS analysis; settings: read-out: Drug uptake
[22] = Ratio of drug level in brain to plasma of Sprague-Dawley rat at 0.2 mg/kg, iv after 0.25 hrs by LC-MS/MS analysis; settings: read-out: BPR

Chain of Metabotropic glutamate receptor 8 (Homo sapiens) (O00222 whole entry): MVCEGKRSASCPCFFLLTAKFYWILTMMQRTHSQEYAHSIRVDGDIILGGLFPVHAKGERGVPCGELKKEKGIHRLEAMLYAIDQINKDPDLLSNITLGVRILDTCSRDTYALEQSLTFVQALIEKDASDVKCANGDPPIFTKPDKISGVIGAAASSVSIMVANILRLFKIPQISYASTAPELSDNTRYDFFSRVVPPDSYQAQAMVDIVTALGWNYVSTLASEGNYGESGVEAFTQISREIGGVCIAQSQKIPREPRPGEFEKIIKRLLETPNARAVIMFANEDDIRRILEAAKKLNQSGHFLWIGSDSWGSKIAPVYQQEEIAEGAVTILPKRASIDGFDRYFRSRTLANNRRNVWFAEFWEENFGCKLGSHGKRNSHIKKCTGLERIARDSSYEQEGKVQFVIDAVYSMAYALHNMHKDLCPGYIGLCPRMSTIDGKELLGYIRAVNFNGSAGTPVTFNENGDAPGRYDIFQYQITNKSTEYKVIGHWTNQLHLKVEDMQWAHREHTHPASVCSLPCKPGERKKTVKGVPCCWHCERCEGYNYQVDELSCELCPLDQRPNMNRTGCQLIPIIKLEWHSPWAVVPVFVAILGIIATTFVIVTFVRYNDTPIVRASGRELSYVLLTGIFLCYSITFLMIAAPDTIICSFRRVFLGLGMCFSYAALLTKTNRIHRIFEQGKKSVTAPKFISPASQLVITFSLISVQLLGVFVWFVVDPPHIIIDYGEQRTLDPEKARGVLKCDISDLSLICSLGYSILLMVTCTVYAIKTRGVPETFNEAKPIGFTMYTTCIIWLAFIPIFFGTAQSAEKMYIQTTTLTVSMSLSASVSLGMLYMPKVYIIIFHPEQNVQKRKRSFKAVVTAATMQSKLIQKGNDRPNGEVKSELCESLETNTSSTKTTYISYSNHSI
Chain of Metabotropic glutamate receptor 6 (Homo sapiens) (O15303 whole entry): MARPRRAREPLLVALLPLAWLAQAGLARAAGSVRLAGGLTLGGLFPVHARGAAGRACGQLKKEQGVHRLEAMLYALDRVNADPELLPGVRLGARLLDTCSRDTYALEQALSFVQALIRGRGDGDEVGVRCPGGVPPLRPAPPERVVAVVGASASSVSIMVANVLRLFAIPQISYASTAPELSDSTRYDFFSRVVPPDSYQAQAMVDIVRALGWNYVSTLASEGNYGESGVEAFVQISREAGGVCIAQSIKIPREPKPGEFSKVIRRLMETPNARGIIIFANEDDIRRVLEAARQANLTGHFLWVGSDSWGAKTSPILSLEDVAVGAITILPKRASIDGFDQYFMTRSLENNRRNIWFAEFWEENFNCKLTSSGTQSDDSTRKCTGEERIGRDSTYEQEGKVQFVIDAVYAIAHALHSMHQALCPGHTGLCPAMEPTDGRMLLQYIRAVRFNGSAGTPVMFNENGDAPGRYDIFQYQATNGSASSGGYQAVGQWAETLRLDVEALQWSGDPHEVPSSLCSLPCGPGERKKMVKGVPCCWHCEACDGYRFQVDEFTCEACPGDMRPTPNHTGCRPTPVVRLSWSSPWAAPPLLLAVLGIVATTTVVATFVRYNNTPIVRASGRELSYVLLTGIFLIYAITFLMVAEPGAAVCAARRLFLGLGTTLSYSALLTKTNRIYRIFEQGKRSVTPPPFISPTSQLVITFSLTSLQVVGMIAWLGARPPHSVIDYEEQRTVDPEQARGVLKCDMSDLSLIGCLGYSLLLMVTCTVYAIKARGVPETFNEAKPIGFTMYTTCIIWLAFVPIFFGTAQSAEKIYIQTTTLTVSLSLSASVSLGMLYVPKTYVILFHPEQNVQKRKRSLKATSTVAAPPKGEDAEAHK
Chain of Metabotropic glutamate receptor 1 (Homo sapiens), Q13255 [A683E] (Q13255 whole entry A683E): as the sequence (Q13255 whole entry) above, with A683E counted along it
Chain of Cytochrome P450 2D6 (P10635 whole entry): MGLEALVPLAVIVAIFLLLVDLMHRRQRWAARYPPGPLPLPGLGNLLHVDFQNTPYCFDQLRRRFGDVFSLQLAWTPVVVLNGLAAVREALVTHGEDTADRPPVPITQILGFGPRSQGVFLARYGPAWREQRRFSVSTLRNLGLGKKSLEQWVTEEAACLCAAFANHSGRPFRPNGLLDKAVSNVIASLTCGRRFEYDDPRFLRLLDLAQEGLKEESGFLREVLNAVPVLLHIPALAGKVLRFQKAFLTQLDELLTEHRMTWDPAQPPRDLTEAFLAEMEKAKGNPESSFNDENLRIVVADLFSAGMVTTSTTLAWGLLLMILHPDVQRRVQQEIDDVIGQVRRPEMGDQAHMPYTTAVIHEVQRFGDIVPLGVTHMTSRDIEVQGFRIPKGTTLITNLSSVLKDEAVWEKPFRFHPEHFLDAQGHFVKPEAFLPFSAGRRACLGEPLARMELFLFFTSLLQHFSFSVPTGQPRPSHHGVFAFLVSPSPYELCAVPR
Chain of Metabotropic glutamate receptor 1 (Homo sapiens), Q13255 [Y632H] (Q13255 whole entry Y632H): as the sequence (Q13255 whole entry) above, with Y632H counted along it
Chain of Metabotropic glutamate receptor 1 (Homo sapiens), Q13255 [P729T] (Q13255 whole entry P729T): as the sequence (Q13255 whole entry) above, with P729T counted along it

Structure (SMILES): Cc1ccoc1C(=O)Nc1ccc(N2C(=O)c3cccc(F)c3C2=O)c(Cl)c1
- EC50 ([1]; read-out: EC50): 31.8 nM
- EC50 ([1]; read-out: pEC50 (converted)): 32.4 nM
- %max [2]: 98%
- EC50 [3]: 1110 nM
- Ratio EC50 (Homo sapiens [4]): 34.9
- EC50 [5]: 40.7 nM
- %max [6]: 103%
- fold change (FC) [7]: 11.4
- fold change (FC) [8]: 2.7
- fold change (FC) [9]: 6.7
- fold change (FC) [10]: < 2
- CLint scaled at 1 µM [11]: 3.1 mL/min/kg
- Fu (Plasma [12]): 0.051
- Fu (Plasma [13]): 0.03
- IC50 (Cytochrome P450 1A2): 25200 nM
- IC50 (Cytochrome P450 2D6): > 30000 nM
- IC50 (Cytochrome P450 3A4): > 30000 nM
- Activity [14]: 40%
- Activity [15]: 40%
- Activity [16]: 40%
- Activity (Hippocampus): 1.16 Hz
- concentration (Brain): 9.2 µM
- CLint scaled at 1 µM (Homo sapiens [17]): 2.7 mL/min/kg
- half-life [18]: 53.6 min
- clearance [19]: 13.3 mL/min/kg
- concentration at 0.25 h [20]: 200 ng/mL
- Vdss (Rattus norvegicus): 0.85 L/kg
- concentration at 0.25 h [21]: 204 ng/mL
- Kp at 0.25 h [22]: 1.02
